{"source": "paper PMC4651627", "about": "(The Journal of organic chemistry, 2015)", "key": {"[1]": {"tested_on": "NCI 60-cell line screen", "conditions": "cited from earlier work"}, "[2]": {"tested_on": "MDA-MB-231", "format": "cell-based, human"}, "[3]": {"tested_on": "small panel of cell lines (five human tumor cell lines, MCF-10A, NIH/3T3)", "test": "MTT cytotoxicity assay, summary over the panel of cell lines", "format": "cell-based"}, "[4]": {"tested_on": "U937 cells", "test": "Cell cycle analysis by flow cytometry", "format": "cell-based, human", "conditions": "90 nM, 48 h", "summary_of_the_method": "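Exponentially growing U937 cells in RPMI-1640 with 10% FBS received test compound in DMSO (final 90 nM) or an equal amount of DMSO. After 48 h at 37 °C in CO2, cells were PBS-washed, fixed overnight in 70% ice-cold ethanol at 4 °C, and RNase-treated (100 µg/ml, 37 °C, 30 min).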"}, "[5]": {"tested_on": "U937 cells", "test": "Cell apoptosis analysis by flow cytometry", "format": "cell-based, human", "conditions": "90 nM, 48 h, control cells 13.2%"}, "[6]": {"tested_on": "MDA-MB-231 breast cancer cells", "test": "DNA fragmentation analysis", "format": "cell-based, human"}}, "data": [{"smiles": "C/C=C(\\C)C(=O)O[C@@H]1[C@@H](O)[C@@H]2O[C@H]3[C@H](O[C@@H](CCC)CCCCCCC(=O)CCC(=O)OC[C@@H](O2)[C@H]1OC(=O)/C=C/c1ccccc1)O[C@H](C)[C@H](OC(C)=O)[C@@H]3O", "note": "[Ipomoeassin A]", "values": [{"measurement": "growth inhibition of different cancer cells", "setting": "[1]", "value": "strong and selective growth inhibition"}]}, {"smiles": "C/C=C(\\C)C(=O)O[C@@H]1[C@@H](O)[C@@H]2O[C@H]3[C@H](O[C@@H](CCCCC)CCCCCCC(=O)CCC(=O)OC[C@@H](O2)[C@H]1OC(=O)/C=C/c1ccccc1)O[C@H](C)[C@H](OC(C)=O)[C@@H]3O", "note": "[Ipomoeassin F]", "values": [{"measurement": "IC90", "setting": "[2]", "value": 100, "unit": "nM"}, {"measurement": "difference in toxicity between two cancer cell lines (U937 and MCF7)", "setting": "[3]; U937 vs MCF7", "value": "~ 8 fold"}, {"measurement": "selectivity between tumor and non-tumor cell lines", "setting": "[3]; tumor lines vs MCF-10A and NIH/3T3", "value": "no selectivity between tumor and non-tumor cell lines was observed"}, {"measurement": "G1 arrest", "setting": "[4]", "value": "~ 25%"}, {"measurement": "reduction of cell population in the G2/M phase", "setting": "[4]", "value": "~ 21%"}, {"measurement": "percentage of apoptotic cells", "setting": "[5]", "value": 33.6, "unit": "%"}, {"measurement": "DNA fragmentation", "setting": "[6]; 100 nM ipomoeassin F (IC90), MDA-MB-231, 72 h", "value": "smaller DNA fragments"}]}, {"smiles": "CN[C@@H]1C[C@H]2O[C@@](C)([C@@H]1OC)n1c3ccccc3c3c4c(c5c6ccccc6n2c5c31)C(=O)NC4", "note": "[staurosporine, reference compound]", "values": [{"measurement": "DNA fragmentation (positive control)", "setting": "[6]; 750 nM staurosporine (Figure 5), MDA-MB-231", "value": "smaller DNA fragments"}]}]}
